Experimental data as given in ChEMBL document CHEMBL5058577, “EUbOPEN Chemogenomics Library 2 (Multiplex)” (2022).

Test system: HEK-293T
Assay: Multiplex assay against HEK293T
Assay type: toxicity, cell-based
Conditions: human
Method in brief: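 Phenotypes for tubulin, mitochondrial mass and membrane permeability are expressed as per cents of healthy-nucleus cells. Cells were stained live at seeding with Hoechst33342, BioTracker Green Microtubule Cytoskeleton Dye, MitoTracker Red and Annexin V Alexa Fluor 680, then imaged after compound addition on a CQ1 microscope at 37°C and 5% CO2. Machine-learning gating in CellPathfinder separated Hoechst high-intensity objects from normal cells, divided normal cells by nuclear state (healthy, pyknosed, fragmented) and divided pyknosed cells into mitotic or apoptotic.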

[1] = 12 h, 1 µM, compound concentration 1 uM, replicate 1
[2] = 12 h, 1 µM, compound concentration 1 uM, replicate 2
[3] = 12 h, 10 µM, compound concentration 10 uM, replicate 1
[4] = 12 h, 10 µM, compound concentration 10 uM, replicate 2
[5] = 24 h, 1 µM, compound concentration 1 uM, replicate 1
[6] = 24 h, 1 µM, compound concentration 1 uM, replicate 2
[7] = 24 h, 10 µM, compound concentration 10 uM, replicate 1
[8] = 24 h, 10 µM, compound concentration 10 uM, replicate 2
[9] = 48 h, 1 µM, compound concentration 1 uM, replicate 1
[10] = 48 h, 1 µM, compound concentration 1 uM, replicate 2
[11] = 48 h, 10 µM, compound concentration 10 uM, replicate 1
[12] = 48 h, 10 µM, compound concentration 10 uM, replicate 2

Cc1sc2c(c1C)C(c1ccc(Cl)cc1)=N[C@@H](CC(=O)NCCCCCCCCNC(=O)COc1cccc3c1C(=O)N(C1CCC(=O)NC1=O)C3=O)c1nnc(C)n1-2 (stereo not given in full)
Population Apoptotic (%) [1]: 66%
Population Fragmented Nuclei (%) [1]: 5%
Population Healthy Nuclei (%) [1]: 55%
Population Hoechst High Intensity Objects (%) [1]: 9%
Population Membrane Permeable-Phenotype (%) [1]: 0%
Population Mitochondria Different-Phenotype (%) [1]: 73%
Population Mitotic Cells (%) [1]: 33%
Population Normal (%) [1]: 90%
Population Pyknosed Nuclei (%) [1]: 39%
Population Tubulin-Different-Phenotype (%) [1]: 49%
Total Cell Count [1]: 175
Population Apoptotic (%) [2]: 62%
Population Fragmented Nuclei (%) [2]: 6%
Population Healthy Nuclei (%) [2]: 69%
Population Hoechst High Intensity Objects (%) [2]: 30%
Population Mitochondria Different-Phenotype (%) [2]: 91%
Population Mitotic Cells (%) [2]: 37%
Population Normal (%) [2]: 69%
Population Pyknosed Nuclei (%) [2]: 24%
Population Tubulin-Different-Phenotype (%) [2]: 59%
Total Cell Count [2]: 205
Population Apoptotic (%) [3]: 60%
Population Fragmented Nuclei (%) [3]: 9%
Population Healthy Nuclei (%) [3]: 67%
Population Hoechst High Intensity Objects (%) [3]: 14%
Population Membrane Permeable-Phenotype (%) [3]: 0%
Population Mitochondria Different-Phenotype (%) [3]: 75%
Population Mitotic Cells (%) [3]: 39%
Population Normal (%) [3]: 85%
Population Pyknosed Nuclei (%) [3]: 23%
Population Tubulin-Different-Phenotype (%) [3]: 23%
Total Cell Count [3]: 363
Population Apoptotic (%) [4]: 53%
Population Fragmented Nuclei (%) [4]: 8%
Population Healthy Nuclei (%) [4]: 66%
Population Hoechst High Intensity Objects (%) [4]: 37%
Population Mitochondria Different-Phenotype (%) [4]: 87%
Population Mitotic Cells (%) [4]: 46%
Population Normal (%) [4]: 62%
Population Pyknosed Nuclei (%) [4]: 24%
Population Tubulin-Different-Phenotype (%) [4]: 39%
Total Cell Count [4]: 315
Population Apoptotic (%) [5]: 51%
Population Fragmented Nuclei (%) [5]: 7%
Population Healthy Nuclei (%) [5]: 61%
Population Hoechst High Intensity Objects (%) [5]: 6%
Population Membrane Permeable-Phenotype (%) [5]: 0%
Population Mitochondria Different-Phenotype (%) [5]: 58%
Population Mitotic Cells (%) [5]: 48%
Population Normal (%) [5]: 93%
Population Pyknosed Nuclei (%) [5]: 31%
Population Tubulin-Different-Phenotype (%) [5]: 22%
Total Cell Count [5]: 261
Population Apoptotic (%) [6]: 67%
Population Fragmented Nuclei (%) [6]: 6%
Population Healthy Nuclei (%) [6]: 70%
Population Hoechst High Intensity Objects (%) [6]: 30%
Population Mitochondria Different-Phenotype (%) [6]: 83%
Population Mitotic Cells (%) [6]: 32%
Population Normal (%) [6]: 69%
Population Pyknosed Nuclei (%) [6]: 23%
Population Tubulin-Different-Phenotype (%) [6]: 31%
Total Cell Count [6]: 231
Population Apoptotic (%) [7]: 52%
Population Fragmented Nuclei (%) [7]: 11%
Population Healthy Nuclei (%) [7]: 64%
Population Hoechst High Intensity Objects (%) [7]: 12%
Population Membrane Permeable-Phenotype (%) [7]: 0%
Population Mitochondria Different-Phenotype (%) [7]: 64%
Population Mitotic Cells (%) [7]: 47%
Population Normal (%) [7]: 87%
Population Pyknosed Nuclei (%) [7]: 24%
Population Tubulin-Different-Phenotype (%) [7]: 19%
Total Cell Count [7]: 397
Population Apoptotic (%) [8]: 57%
Population Fragmented Nuclei (%) [8]: 9%
Population Healthy Nuclei (%) [8]: 60%
Population Hoechst High Intensity Objects (%) [8]: 39%
Population Mitochondria Different-Phenotype (%) [8]: 86%
Population Mitotic Cells (%) [8]: 42%
Population Normal (%) [8]: 60%
Population Pyknosed Nuclei (%) [8]: 30%
Total Cell Count [8]: 346
Population Apoptotic (%) [9]: 55%
Population Fragmented Nuclei (%) [9]: 7%
Population Healthy Nuclei (%) [9]: 58%
Population Hoechst High Intensity Objects (%) [9]: 2%
Population Membrane Permeable-Phenotype (%) [9]: 0%
Population Mitochondria Different-Phenotype (%) [9]: 56%
Population Mitotic Cells (%) [9]: 44%
Population Normal (%) [9]: 97%
Population Pyknosed Nuclei (%) [9]: 33%
Population Tubulin-Different-Phenotype (%) [9]: 30%
Total Cell Count [9]: 284
Population Apoptotic (%) [10]: 67%
Population Fragmented Nuclei (%) [10]: 9%
Population Healthy Nuclei (%) [10]: 65%
Population Hoechst High Intensity Objects (%) [10]: 15%
Population Mitochondria Different-Phenotype (%) [10]: 78%
Population Mitotic Cells (%) [10]: 32%
Population Normal (%) [10]: 84%
Population Pyknosed Nuclei (%) [10]: 25%
Population Tubulin-Different-Phenotype (%) [10]: 42%
Total Cell Count [10]: 289
Population Apoptotic (%) [11]: 48%
Population Fragmented Nuclei (%) [11]: 9%
Population Healthy Nuclei (%) [11]: 55%
Population Hoechst High Intensity Objects (%) [11]: 14%
Population Membrane Permeable-Phenotype (%) [11]: 0%
Population Mitochondria Different-Phenotype (%) [11]: 51%
Population Mitotic Cells (%) [11]: 51%
Population Normal (%) [11]: 85%
Population Pyknosed Nuclei (%) [11]: 35%
Population Tubulin-Different-Phenotype (%) [11]: 17%
Total Cell Count [11]: 403
Population Apoptotic (%) [12]: 65%
Population Fragmented Nuclei (%) [12]: 15%
Population Healthy Nuclei (%) [12]: 52%
Population Hoechst High Intensity Objects (%) [12]: 31%
Population Mitochondria Different-Phenotype (%) [12]: 76%
Population Mitotic Cells (%) [12]: 34%
Population Normal (%) [12]: 69%
Population Pyknosed Nuclei (%) [12]: 31%
Population Tubulin-Different-Phenotype (%) [12]: 31%
Total Cell Count [12]: 300
